Results on three compounds are retold here after ChEMBL document CHEMBL4229376, “Optimization of the pharmacokinetic properties of potent anti-trypanosomal triazine derivatives” (Eur J Med Chem, 2018).

pIC50: −log10 of the molar value. Activity calls are given as the source filed them. The calls are words filed in the database; no cut-off is given here. Where only a bound is given, the exact number is not on record here.

Series [1] deals with Trypanosoma brucei brucei. Put plainly: Antitrypanosomal activity against suramin-sensitive Trypanosoma brucei brucei Squib 427 after 72 hrs by resazurin dye-based fluorimetric analysis. The series is classed as functional, organism-based. The note with it: Squib 427, 72 h. (Alamar Blue is a resazurin reagent that responds to reducing activity.)
In a further series the test system is Trypanosoma cruzi. The series is described as follows: Antitrypanosomal activity against nifurtimox-sensitive Trypanosoma cruzi Tulahuen CL2 infected in human MRC5 SV2 cells assessed as reduction in parasite burden after 168 hrs by CPRG and Nonidet based spectrophotometric analysis. The series is classed as functional, organism-based. Conditions: Tulahuen CL2, MRC-5 SV2, 168 h.

In the next series the test system is Leishmania infantum. Put plainly: Antileishmanial activity against Leishmania infantum MHOM/MA (BE)/67 amastigotes infected in primary peritoneal mouse macrophages after 120 hrs by giemsa staining-based microscopic analysis. It is filed as functional, organism-based. The note with it: MHOM/MA (BE)/67, 120 h.
Another series relates to Plasmodium falciparum. The series is described as follows: Antiplasmodial activity against chloroquine-resistant Plasmodium falciparum K1 infected in human erythrocytes after 72 hrs by Malstat reagent-based spectrophotometric analysis. The series is classed as functional, organism-based. The note with it: K1, 72 h.
The nature of series [2]: Cytotoxicity against human MRC5 SV2 cells after 72 hrs by resazurin dye-based fluorimetric analysis. The series is classed as cell-based. Conditions: MRC-5 SV2, 72 h.
The subject of a further series is Peritoneal macrophage. Put plainly: Cytotoxicity against mouse primary peritoneal macrophages after 72 hrs by resazurin dye-based fluorimetric analysis. It is filed as cell-based.
Series [3] in a line: Drug metabolism in mouse liver microsomes assessed as CYP450 mediated compound […] by measuring parent compound remaining at 5 uM after 15 mins in presence of NADPH by UPLC/MS/ESI analysis. Conditions: read-out: Stability. It is filed as ADME. (Liver microsomes are vesicles of endoplasmic reticulum, rich in cytochrome P450 enzymes.)
The nature of series [4]: Drug metabolism in mouse liver microsomes assessed as CYP450 mediated compound […] by measuring parent compound remaining at 5 uM after 30 mins in presence of NADPH by UPLC/MS/ESI analysis. The series is classed as ADME. Conditions: read-out: Stability.
The nature of series [5]: Drug metabolism in mouse liver microsomes assessed as CYP450 mediated compound […] by measuring parent compound remaining at 5 uM after 60 mins in presence of NADPH by UPLC/MS/ESI analysis. It is filed as ADME. The note with it: read-out: Stability.
Series [6] can be described thus: Drug metabolism in mouse liver microsomes assessed as UGT mediated compound […] by measuring parent compound remaining at 5 uM after 15 mins in presence of UDPGA by UPLC/MS/ESI analysis. Conditions: 0.25 h. The series is classed as ADME. In a few lines:
(§1)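 Metabolic stability was run with mouse liver microsomal fraction (S9) and read as percent parent compound remaining over incubation time. Diclofenac served as the reference compound.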

Series [7] is described as follows: Drug metabolism in mouse liver microsomes assessed as UGT mediated compound […] by measuring parent compound remaining at 5 uM after 30 mins in presence of UDPGA by UPLC/MS/ESI analysis. The note with it: 0.5 h. It is filed as ADME. The essentials:
as §1

Series [8] in a line: Drug metabolism in mouse liver microsomes assessed as UGT mediated compound […] by measuring parent compound remaining at 5 uM after 60 mins in presence of UDPGA by UPLC/MS/ESI analysis. The series is classed as ADME. The note with it: 1 h. The essentials: as §1
Series [9] in a line: Drug metabolism in human liver microsomes assessed as CYP450 mediated compound […] by measuring parent compound remaining at 5 uM after 15 mins in presence of NADPH by UPLC/MS/ESI analysis. It is filed as ADME. Conditions: read-out: Stability.
The nature of series [10]: Drug metabolism in human liver microsomes assessed as CYP450 mediated compound […] by measuring parent compound remaining at 5 uM after 30 mins in presence of NADPH by UPLC/MS/ESI analysis. It is filed as ADME. The note with it: read-out: Stability.
Series [11] can be described thus: Drug metabolism in human liver microsomes assessed as CYP450 mediated compound […] by measuring parent compound remaining at 5 uM after 60 mins in presence of NADPH by UPLC/MS/ESI analysis. It is filed as ADME. Conditions: read-out: Stability.
Series [12] in a line: Drug metabolism in human liver microsomes assessed as UGT mediated compound […] by measuring parent compound remaining at 5 uM after 15 mins in presence of UDPGA by UPLC/MS/ESI analysis. It is filed as ADME. The note with it: read-out: Stability.
Series [13] is described as follows: Drug metabolism in human liver microsomes assessed as UGT mediated compound […] by measuring parent compound remaining at 5 uM after 30 mins in presence of UDPGA by UPLC/MS/ESI analysis. The note with it: read-out: Stability. It is filed as ADME.
Series [14] is described as follows: Drug metabolism in human liver microsomes assessed as UGT mediated compound […] by measuring parent compound remaining at 5 uM after 60 mins in presence of UDPGA by UPLC/MS/ESI analysis. The series is classed as ADME. Conditions: read-out: Stability.
Series [15] in a line: Drug metabolism in human plasma assessed as parent compound remaining after 15 mins by UPLC/MS/ESI analysis. The note with it: read-out: Stability. It is filed as ADME, cell-free.
The nature of series [16]: Drug metabolism in human plasma assessed as parent compound remaining after 30 mins by UPLC/MS/ESI analysis. It is filed as ADME, cell-free. The note with it: read-out: Stability.
A short description of series [17]: Drug metabolism in human plasma assessed as parent compound remaining after 60 mins by UPLC/MS/ESI analysis. The series is classed as ADME, cell-free. Conditions: read-out: Stability.
Series [18] in a line: Drug metabolism in human plasma assessed as parent compound remaining after 1440 mins by UPLC/MS/ESI analysis. The series is classed as ADME, cell-free. The essentials: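 Compound incubated in human plasma for 24 h at 37 °C, and the fraction of parent compound remaining was determined.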
Series [19] concerns Trypanosoma brucei brucei. The series is described as follows: Antitrypanosomal activity against Trypanosoma brucei brucei Squib 427 infected in Swiss mouse assessed as mouse survival at 10 mg/kg, ip administered as single dose for 5 days and measured on day 14 post infection. The series is classed as functional, organism-based. The essentials:
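Acute T. b. brucei mouse infection model. Dosing was PO or IP at 10–50 mg/kg, once (SID) or twice (BID) daily for 5 days after infection, with 3 mice per group. […] Read-outs were mean survival time and survivors on day 14 post infection.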

For series [20], the system named is Trypanosoma brucei brucei. The series is described as follows: Antitrypanosomal activity against Trypanosoma brucei brucei Squib 427 infected in Swiss mouse assessed as mean survival days at 10 mg/kg, ip administered as single dose for 5 days. The series is classed as functional. In a few lines: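 Acute mouse infection model with T. b. brucei. Dosing ran for 5 days after infection, orally or intraperitoneally, once or twice daily. Groups were 3 mice each, with vehicle-treated infected controls. The read-out was mean survival time in days, plus the number of survivors on day 14 post-infection.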

The subject of series [21] is Trypanosoma brucei brucei. The series is described as follows: Antitrypanosomal activity against Trypanosoma brucei brucei Squib 427 assessed as reduction in parasite growth at 7 to 14 times IC50 after 18 to 48 hrs resazurin dye-based fluorimetric analysis. It is filed as functional, organism-based. The essentials:
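In vitro time course of T. b. brucei growth in the presence of compound, with parasite growth expressed as % of control.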

By pIC50 is commonly meant the IC50 on a negative log10 scale, so that one unit is a factor of ten. As to `Cc1cc(C)c(Oc2nc(N)nc(Nc3ccc(F)cc3)n2)c(C)c1`, the negative-log IC50 (pIC50) is 6.52 in [1]; less than 4.19 with Trypanosoma cruzi; less than 4.19 in the series on Leishmania infantum; less than 4.19 in the series on Plasmodium falciparum; less than 4.19 in series [2]; less than 4.19 with Peritoneal macrophage. For the same compound, the remaining at 0.25 h, 5 µM amounted to 22% in series [3], 53% in series [9] and 95% in series [12]. The remaining at 0.5 h, 5 µM is 4% in [4], 33% in series [10] and 118% in series [13]. The values for the remaining at 1 h, 5 µM in series [5], in series [11] and in [14] were 0.3%, 13% and 91%, respectively. In addition, the Stability in series [6] is 94%; in [7] it was 102%; in [8], 112%; in [18] (24 h) it was 151%. Besides, in series [15], the remaining at 0.25 h worked out at 100%. The remaining at 0.5 h in [16] turned out to be 104%. In addition, the remaining at 1 h in series [17] came out at 115%.
With `Cc1ccc(C(=O)Nc2ccc(S(=O)(=O)O)c3cc(S(=O)(=O)O)cc(S(=O)(=O)O)c23)cc1NC(=O)c1cccc(NC(=O)Nc2cccc(C(=O)Nc3cc(C(=O)Nc4ccc(S(=O)(=O)O)c5cc(S(=O)(=O)O)cc(S(=O)(=O)O)c45)ccc3C)c2)c1` [SURAMIN], the result in series [19] and in series [21] was Active. In addition, the MST in series [20] was greater than 7 days.
Turning to `Cc1ccc(Oc2nc(N)nc(Nc3ccc(F)cc3)n2)cc1`, the pIC50 is 6.40 in series [1]; less than 4.19 with Trypanosoma cruzi; 4.49 in the series with Leishmania infantum; less than 4.19 in the series on Plasmodium falciparum; less than 4.19 in series [2]; 4.49 in the series with Peritoneal macrophage. Moreover, the results for the remaining at 0.25 h, 5 µM in series [3], in [9] and in series [12] were 57%, 107% and 96%, respectively. Further, the remaining at 0.5 h, 5 µM in series [4] turned out to be 28%; in [10] it was 99%; in series [13], 105%. Moreover, the remaining at 1 h, 5 µM in [5] was 10.5%; in [11], 113%; in series [14] it was 94%. Besides, the Stability in series [6] came to 91%; in [7], 104%; in series [8], 110%. Moreover, in [15], the remaining at 0.25 h turned out to be 104%. Further, the remaining at 0.5 h in series [16] is 94%. Moreover, the remaining at 1 h in series [17] was 101%. Moreover, the remaining at 24 h in series [18] (read-out: Stability) came out at 95%.
